Calls of active or inactive are those of the source. No cut-off for these calls is given here.
Experiments:
[1] = Cytotoxicity against mouse brain Primary embryonic cortical cell assessed as cell death at 30 uM incubated for 24 hrs by propidium iodide dye based spectrofluorometric analysis relative to control; type: toxicity
In short: (§1)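 Primary cortical cultures from E16.5 mouse embryo brains, trypsinized, plated on poly-D-lysine, grown in Neurobasal with glutamine, glucose, 5% horse serum and B27; compounds added at 4 DIV. Propidium iodide 30 μM; baseline F1 read 1 h after PI; ex 530/em 645 nm. Fmax after digitonin permeabilization. % death = 100×(Fn−F1)/(Fmax−F1); mean of three independent experiments.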

[2] = Cytotoxicity against mouse brain Primary embryonic cortical cell assessed as cell death at 5 uM incubated for 2 hrs by propidium iodide dye based spectrofluorometric analysis relative to control; type: toxicity; in short: as §1
[3] = Cytotoxicity against mouse brain Primary embryonic cortical cell assessed as cell death at 10 uM incubated for 24 hrs by propidium iodide dye based spectrofluorometric analysis relative to control; type: toxicity; in short: as §1
Acetylcholinesterase [4] = molecular target: Acetylcholinesterase (Electrophorus electricus, UniProt O42275); assay: Inhibition of electric eel AChE using acetylthiocholine iodide as substrate preincubated for 20 mins followed by substrate addition by DTNB reagent based Ellman's method
Chain of Acetylcholinesterase (Electrophorus electricus, UniProt O42275) (O42275 whole entry): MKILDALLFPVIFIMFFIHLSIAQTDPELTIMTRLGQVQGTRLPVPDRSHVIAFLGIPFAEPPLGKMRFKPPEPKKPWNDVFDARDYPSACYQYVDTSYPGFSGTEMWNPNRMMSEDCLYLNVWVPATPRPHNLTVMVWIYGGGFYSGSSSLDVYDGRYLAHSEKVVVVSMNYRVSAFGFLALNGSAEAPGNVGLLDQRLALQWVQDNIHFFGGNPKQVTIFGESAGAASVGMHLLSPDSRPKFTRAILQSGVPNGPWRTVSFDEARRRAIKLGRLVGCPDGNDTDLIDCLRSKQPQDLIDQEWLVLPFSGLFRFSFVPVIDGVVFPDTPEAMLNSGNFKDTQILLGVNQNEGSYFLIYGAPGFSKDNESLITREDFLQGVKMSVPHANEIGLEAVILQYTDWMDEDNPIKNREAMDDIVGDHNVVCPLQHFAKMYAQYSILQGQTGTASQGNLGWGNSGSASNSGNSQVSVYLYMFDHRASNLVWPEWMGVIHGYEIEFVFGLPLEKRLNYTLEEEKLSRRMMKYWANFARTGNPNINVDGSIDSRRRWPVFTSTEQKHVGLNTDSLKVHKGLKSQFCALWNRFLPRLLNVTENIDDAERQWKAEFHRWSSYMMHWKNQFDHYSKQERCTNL

[5] = Cytotoxicity against mouse brain Primary embryonic cortical cell assessed as cell death at 2.5 uM incubated for 2 hrs by propidium iodide dye based spectrofluorometric analysis relative to control; type: toxicity; in short: as §1
[6] = Cytotoxicity against mouse brain Primary embryonic cortical cell assessed as cell death at 2.5 uM incubated for 4 hrs by propidium iodide dye based spectrofluorometric analysis relative to control; type: toxicity; in short: as §1
Acetylcholinesterase [7] = molecular target: Acetylcholinesterase (Homo sapiens, UniProt P22303); assay: Inhibition of human recombinant AChE using acetylthiocholine iodide as substrate preincubated for 20 mins followed by substrate addition by DTNB reagent based Ellman's method
Chain of Acetylcholinesterase (Homo sapiens, UniProt P22303) (P22303 whole entry): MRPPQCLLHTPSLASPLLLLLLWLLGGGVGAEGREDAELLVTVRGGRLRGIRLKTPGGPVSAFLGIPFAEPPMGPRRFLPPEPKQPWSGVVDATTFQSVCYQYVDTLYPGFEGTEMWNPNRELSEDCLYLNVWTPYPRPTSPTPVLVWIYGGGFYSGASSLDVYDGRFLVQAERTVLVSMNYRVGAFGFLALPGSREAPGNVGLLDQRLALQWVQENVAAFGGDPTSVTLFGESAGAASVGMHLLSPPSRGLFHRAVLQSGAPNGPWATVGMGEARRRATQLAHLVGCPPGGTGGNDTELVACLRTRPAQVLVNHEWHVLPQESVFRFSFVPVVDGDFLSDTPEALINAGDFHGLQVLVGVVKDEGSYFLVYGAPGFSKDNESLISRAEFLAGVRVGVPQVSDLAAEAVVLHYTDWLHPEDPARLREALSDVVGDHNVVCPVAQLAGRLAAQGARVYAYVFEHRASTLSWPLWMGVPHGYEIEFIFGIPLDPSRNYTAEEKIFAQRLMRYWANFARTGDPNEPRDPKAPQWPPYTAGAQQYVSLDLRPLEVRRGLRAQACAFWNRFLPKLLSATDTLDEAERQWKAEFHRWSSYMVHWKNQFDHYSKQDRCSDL

[8] = Cytotoxicity against mouse brain Primary embryonic cortical cell assessed as cell death at 2.5 uM incubated for 48 hrs by propidium iodide dye based spectrofluorometric analysis relative to control; type: toxicity; in short: as §1
[9] = Cytotoxicity against mouse brain Primary embryonic cortical cell assessed as cell death at 2.5 uM incubated for 1 hr by propidium iodide dye based spectrofluorometric analysis relative to control; type: toxicity; in short: as §1
[10] = Cytotoxicity against mouse brain Primary embryonic cortical cell assessed as cell death at 30 uM incubated for 3 hrs by propidium iodide dye based spectrofluorometric analysis relative to control; type: toxicity; in short: as §1
[11] = Cytotoxicity against mouse brain Primary embryonic cortical cell assessed as cell death at 5 uM incubated for 3 hrs by propidium iodide dye based spectrofluorometric analysis relative to control; type: toxicity; in short: as §1
[12] = Cytotoxicity against mouse brain Primary embryonic cortical cell assessed as cell death at 10 uM incubated for 48 hrs by propidium iodide dye based spectrofluorometric analysis relative to control; type: toxicity; in short: as §1
[13] = Cytotoxicity against mouse brain Primary embryonic cortical cell assessed as cell death at 30 uM incubated for 1 hr by propidium iodide dye based spectrofluorometric analysis relative to control; type: toxicity; in short: as §1
Cholinesterase = Cholinesterase (Homo sapiens, UniProt P06276); assay: Inhibition of human recombinant BChE using acetylthiocholine iodide as substrate at 10 uM preincubated for 20 mins followed by substrate addition by DTNB reagent based Ellman's method relative to control
Chain of Cholinesterase (P06276 whole entry): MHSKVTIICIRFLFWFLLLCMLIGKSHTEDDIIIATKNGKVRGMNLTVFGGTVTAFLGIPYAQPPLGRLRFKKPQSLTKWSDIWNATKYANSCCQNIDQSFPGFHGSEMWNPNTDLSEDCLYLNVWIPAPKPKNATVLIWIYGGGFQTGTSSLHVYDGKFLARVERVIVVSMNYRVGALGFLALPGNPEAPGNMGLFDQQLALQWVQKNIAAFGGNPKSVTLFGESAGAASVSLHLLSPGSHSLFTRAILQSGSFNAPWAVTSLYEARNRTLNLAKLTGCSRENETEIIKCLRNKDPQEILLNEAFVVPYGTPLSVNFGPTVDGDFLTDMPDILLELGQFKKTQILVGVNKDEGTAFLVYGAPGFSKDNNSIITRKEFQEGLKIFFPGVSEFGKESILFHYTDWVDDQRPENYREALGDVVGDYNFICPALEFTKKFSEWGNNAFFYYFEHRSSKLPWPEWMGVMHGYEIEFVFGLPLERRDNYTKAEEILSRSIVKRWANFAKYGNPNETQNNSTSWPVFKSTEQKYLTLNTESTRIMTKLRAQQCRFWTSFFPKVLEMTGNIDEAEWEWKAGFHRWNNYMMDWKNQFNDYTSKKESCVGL
In short: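 Human BChE activity was read by the Ellman spectrophotometric method. Results are % inhibition at a single 10 μM inhibitor concentration. Values are means of three independent experiments.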

[14] = Cytotoxicity against mouse brain Primary embryonic cortical cell assessed as cell death at 10 uM incubated for 72 hrs by propidium iodide dye based spectrofluorometric analysis relative to control; type: toxicity; in short: as §1
[15] = molecular target: Microtubule-associated protein tau (Homo sapiens, UniProt P10636); assay: Inhibition of tau (unknown origin) aggregation expressed in Escherichia coli BL21 (DE3)
Chain of Microtubule-associated protein tau (P10636 whole entry): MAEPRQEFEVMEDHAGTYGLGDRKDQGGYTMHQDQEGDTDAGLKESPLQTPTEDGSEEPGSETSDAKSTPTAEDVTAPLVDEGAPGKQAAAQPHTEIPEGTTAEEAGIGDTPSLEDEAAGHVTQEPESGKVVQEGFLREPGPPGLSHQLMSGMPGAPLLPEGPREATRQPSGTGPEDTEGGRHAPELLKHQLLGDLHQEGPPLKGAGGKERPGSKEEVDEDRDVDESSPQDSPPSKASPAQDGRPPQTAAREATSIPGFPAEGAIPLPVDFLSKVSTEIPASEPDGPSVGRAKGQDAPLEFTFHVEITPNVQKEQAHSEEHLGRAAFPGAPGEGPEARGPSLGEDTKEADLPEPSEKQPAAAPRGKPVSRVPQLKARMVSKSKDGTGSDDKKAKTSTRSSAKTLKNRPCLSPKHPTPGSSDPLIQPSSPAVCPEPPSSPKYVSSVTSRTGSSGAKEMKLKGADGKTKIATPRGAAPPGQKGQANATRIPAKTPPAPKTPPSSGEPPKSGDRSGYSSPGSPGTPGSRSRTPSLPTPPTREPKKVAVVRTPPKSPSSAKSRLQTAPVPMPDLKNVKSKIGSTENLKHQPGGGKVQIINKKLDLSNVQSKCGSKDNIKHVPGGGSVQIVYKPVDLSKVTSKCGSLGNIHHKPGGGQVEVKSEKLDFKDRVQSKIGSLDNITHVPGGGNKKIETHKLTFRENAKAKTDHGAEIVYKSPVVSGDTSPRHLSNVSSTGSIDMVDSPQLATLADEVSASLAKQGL
In short: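 E. coli BL21(DE3) carrying pTARA (T7 RNA polymerase under PBAD) and pRKT42 (four-repeat tau) grown at 37 °C in M9 with 0.5% glucose, antibiotics and 250 μM ThS to OD600 0.6. […] ThS fluorescence ex 430/em 485 nm, normalized to tau-expressing cells (100%) and non-expressing cells (0%); OD600 checked for growth.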

[16] = Cytotoxicity against mouse brain Primary embryonic cortical cell assessed as cell death at 5 uM incubated for 6 hrs by propidium iodide dye based spectrofluorometric analysis relative to control; type: toxicity; in short: as §1
SH-SY5Y = assay: Neuroprotective activity against okadaic acid-induced cytotoxicity in human SH-SY5Y cells assessed as increase in cell viability at 0.1 to 10 uM incubated for 24 hrs by MTT assay; type: functional, cell-based; conditions: dose 0.1-10 µM
In short: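 SH-SY5Y cells grown in DMEM with 10% FBS and plated at 4.5×10^4 cells/well. Incubated 24 h at 37 °C, 5% CO2 with compound (0.1–50 μM) plus okadaic acid 100 nM. Viability by MTT, expressed as % of untreated cells; estradiol and PD38 as positive controls. Mean ± SD of three independent experiments; ANOVA with Dunnett's test.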

[17] = Cytotoxicity against mouse brain Primary embryonic cortical cell assessed as cell death at 10 uM incubated for 5 hrs by propidium iodide dye based spectrofluorometric analysis relative to control; type: toxicity; in short: as §1
[18] = Cytotoxicity against mouse brain Primary embryonic cortical cell assessed as cell death at 10 uM incubated for 1 hr by propidium iodide dye based spectrofluorometric analysis relative to control; type: toxicity; in short: as §1
[19] = Cytotoxicity against mouse brain Primary embryonic cortical cell assessed as cell death at 2.5 uM incubated for 24 hrs by propidium iodide dye based spectrofluorometric analysis relative to control; type: toxicity; in short: as §1
[20] = Cytotoxicity against mouse brain Primary embryonic cortical cell assessed as cell death at 10 uM incubated for 2 hrs by propidium iodide dye based spectrofluorometric analysis relative to control; type: toxicity; in short: as §1
[21] = Cytotoxicity against mouse brain Primary embryonic cortical cell assessed as cell death at 5 uM incubated for 72 hrs by propidium iodide dye based spectrofluorometric analysis relative to control; type: toxicity; in short: as §1
[22] = Cytotoxicity against mouse brain Primary embryonic cortical cell assessed as cell death at 2.5 uM incubated for 6 hrs by propidium iodide dye based spectrofluorometric analysis relative to control; type: toxicity; in short: as §1
[23] = Cytotoxicity against mouse brain Primary embryonic cortical cell assessed as cell death at 2.5 uM incubated for 3 hrs by propidium iodide dye based spectrofluorometric analysis relative to control; type: toxicity; in short: as §1
[24] = Cytotoxicity against mouse brain Primary embryonic cortical cell assessed as cell death at 30 uM incubated for 4 hrs by propidium iodide dye based spectrofluorometric analysis relative to control; type: toxicity; in short: as §1
[25] = Cytotoxicity against rat Primary cerebellar granule neuron assessed as cell viability at 10 uM relative to control; type: toxicity, cell-based, Cerebellar granule neurone; conditions: primary cerebellar granule neurons, read-out: Activity
[26] = Cytotoxicity against mouse brain Primary embryonic cortical cell assessed as cell death at 5 uM incubated for 4 hrs by propidium iodide dye based spectrofluorometric analysis relative to control; type: toxicity; in short: as §1
[27] = Cytotoxicity against mouse brain Primary embryonic cortical cell assessed as cell death at 30 uM incubated for 5 hrs by propidium iodide dye based spectrofluorometric analysis relative to control; type: toxicity; in short: as §1
[28] = Cytotoxicity against mouse brain Primary embryonic cortical cell assessed as cell death at 2.5 uM incubated for 72 hrs by propidium iodide dye based spectrofluorometric analysis relative to control; type: toxicity; in short: as §1
[29] = Cytotoxicity against mouse brain Primary embryonic cortical cell assessed as cell death at 10 uM incubated for 3 hrs by propidium iodide dye based spectrofluorometric analysis relative to control; type: toxicity; in short: as §1
[30] = Cytotoxicity against mouse brain Primary embryonic cortical cell assessed as cell death at 30 uM incubated for 6 hrs by propidium iodide dye based spectrofluorometric analysis relative to control; type: toxicity; in short: as §1

For COc1ccc2sc3c(C)ccc(NCCC4CCN(C)CC4)c3c(=O)c2c1, the Activity [1] was 86.1%, the Activity [2] was 7.6% and the Activity [3] was 88.5%. It also gave an IC50 (Acetylcholinesterase [4]) of 4.4 µM, an Activity [5] of 3.8% and an Activity [6] of 17.4%. It also gave an IC50 (Acetylcholinesterase [7]) of 16.1 µM, an Activity [8] of 81.5% and an Activity [9] of 2.9%. It also gave an Activity [10] of 54.7%, an Activity [11] of 15.8% and an Activity [12] of 84.1%. It also gave an Activity [13] of 28.5%, an inhibition (Cholinesterase) of 16% and an Activity [14] of 92.4%. For the same compound, the IC50 [15] was 1.8 µM, the Activity [16] was 41.4% and the Activity (SH-SY5Y) was “Active”. The Activity [17] was 54.4%, the Activity [18] was 16.7% and the Activity [19] was 76.2%. The Activity [20] was 43.5%, the Activity [21] was 85.7% and the Activity [22] was 29.9%. The Activity [23] was 8.5%, the Activity [24] was 56.1% and the viability at 10 µM [25] was 30%. For the same compound, the Activity [26] was 25.8%, the Activity [27] was 60.4% and the Activity [28] was 77.8%. For the same compound, the Activity [29] was 48.9% and the Activity [30] was 61.9%.
